# From PMC10783423 (Medicine, 2024)
# Ends that are not written are not given here.
# Target: Human thrombin (Homo sapiens, UniProt P00734)
# Test: Thrombin inhibitory assay with chromogenic substrate S-2238
# Format: biochemical
# Procedure, shortened: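 Human thrombin (2 U/mL working solution) premixed with test peptide at a range of concentrations. Chromogenic substrate S-2238 (1 mM solution) then added; blanks received buffer instead. All components were in 50 mM Tris-HCl, pH 7.5. Reaction ran 5 min at 37°C, with absorbance read at 375 nm. IC50 was taken as the peptide concentration giving 50% thrombin inhibition.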
row,Substance,IC50
1,AEGYA [P1],0.53 µM
2,EVVNQ [P2],4.35 µM
3,FASRW [P5],2.67 µM
4,FFQQSGG [FFQQSGG],2670 µM
5,FVEIQAL [FVEIQAL],530 µM
6,SLVTKVS [SLVTKVS],4350 µM
